Consider 31 compounds from ChEMBL document CHEMBL1135411, “Design and synthesis of a novel series of 1,2-disubstituted cyclopentanes as small, potent potentiators of 2-amino-3-(3-hydroxy-5-methyl-isoxazol-4-yl)propanoic acid (AMPA) receptors” (J Med Chem, 2002).

Structures are written as SMILES.

Assay [1] deals with T1, Glutamate receptor 4 (Homo sapiens, UniProt P48058). Nature of the assay: Potentiation of responses mediated by 100 uM L-glutamate in transfected HEK293 cells expressing human homomeric iGluR4 flip receptors. The class given is functional, cell-based. Put shortly:
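Calcium influx was measured in confluent HEK293 cells stably expressing human homomeric iGluR4 flip, loaded 60 min with 20 µM Fluo3-AM in HEPES buffer (pH 7.1-7.3, 5 mM Ca2+). Compound at several concentrations preceded 100 µM glutamate by 5 min. Fluorescence was read before and 3 min after glutamate. Responses were scaled to 100 µM cyclothiazide, and EC50 was taken as the mean of at least three experiments.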

Assay [2] concerns the target T1, Glutamate receptor 4. The experiment in a line: % potentiation of responses mediated by 100 uM L-glutamate in human transfected HEK293 cells expressing homomeric iGluR4 flip receptors at a dose of 3 uM. The class given is functional, cell-based. Put shortly:
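HEK293 cells stably expressing human iGluR4 flip, as confluent monolayers, loaded 60 min with 20 µM Fluo3-AM in HEPES-buffered saline (5 mM CaCl2, pH 7.1-7.3), then washed. Compound was added 5 min before 100 µM glutamate. Fluorescence was read just before glutamate and 3 min after. Potentiation at 3 µM, the highest dose tested, was expressed relative to 100 µM cyclothiazide (n = 1).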

T1 sequence (P48058 whole entry): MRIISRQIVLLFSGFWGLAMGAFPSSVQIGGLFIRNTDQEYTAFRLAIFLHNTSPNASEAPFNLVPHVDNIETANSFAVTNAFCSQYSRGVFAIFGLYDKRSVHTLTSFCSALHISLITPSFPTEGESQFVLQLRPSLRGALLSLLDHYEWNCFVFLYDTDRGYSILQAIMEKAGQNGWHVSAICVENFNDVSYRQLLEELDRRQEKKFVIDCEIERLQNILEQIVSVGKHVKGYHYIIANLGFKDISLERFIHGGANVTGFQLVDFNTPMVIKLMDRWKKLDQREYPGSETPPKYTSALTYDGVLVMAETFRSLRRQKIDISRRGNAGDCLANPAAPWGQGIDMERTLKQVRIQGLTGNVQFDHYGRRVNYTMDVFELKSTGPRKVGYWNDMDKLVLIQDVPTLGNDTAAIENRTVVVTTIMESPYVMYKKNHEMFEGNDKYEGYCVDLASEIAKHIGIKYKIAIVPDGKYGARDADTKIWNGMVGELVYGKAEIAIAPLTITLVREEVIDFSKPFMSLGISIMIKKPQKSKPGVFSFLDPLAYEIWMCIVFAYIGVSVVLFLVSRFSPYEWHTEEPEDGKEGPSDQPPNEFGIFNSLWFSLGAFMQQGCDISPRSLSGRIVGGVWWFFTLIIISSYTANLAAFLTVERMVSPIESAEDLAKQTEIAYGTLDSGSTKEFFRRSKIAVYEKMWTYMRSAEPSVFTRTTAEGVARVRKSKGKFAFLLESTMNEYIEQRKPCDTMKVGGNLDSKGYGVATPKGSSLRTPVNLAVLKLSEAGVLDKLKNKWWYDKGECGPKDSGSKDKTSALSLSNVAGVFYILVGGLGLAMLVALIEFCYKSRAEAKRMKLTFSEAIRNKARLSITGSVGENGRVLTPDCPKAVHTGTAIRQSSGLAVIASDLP

As to `CC(C)S(=O)(=O)N[C@@H]1CCC[C@@H]1c1ccc(I)cc1`, the EC50 on Glutamate receptor 4 [1] was 22.6 nM. With `CC(C)S(=O)(=O)N[C@@H]1CCC[C@@H]1c1ccc(C#N)cc1`, on Glutamate receptor 4 [1], the EC50 turned out to be 403 nM. For `CC(C)S(=O)(=O)N[C@@H]1CCC[C@H]1c1ccc(I)cc1`, on Glutamate receptor 4 [2], the Potentiation was 12%.

In the case of `CC(C)S(=O)(=O)N[C@@H]1CCC[C@@H]1c1ccccc1`, the EC50 on Glutamate receptor 4 [1] is 1740 nM.

For `CC(C)S(=O)(=O)N[C@@H]1CCC[C@@H]1c1ccc(F)cc1` (racemic), the Potentiation on Glutamate receptor 4 [2] was 57%. In the case of `CC(C)S(=O)(=O)N[C@H]1CCC[C@@H]1c1ccc(Br)cc1` (racemic), the EC50 on Glutamate receptor 4 [1] turned out to be 130 nM. For the compound `CC(CNS(=O)(=O)C(C)C)c1ccc(Br)cc1` (racemic), the Potentiation at Glutamate receptor 4 [2] was 26%.

Regarding `CC(C)S(=O)(=O)N[C@H]1CCC[C@@H]1c1ccc(Br)cc1`, the EC50 at Glutamate receptor 4 [1] was found to be 82.1 nM. `CC(C)S(=O)(=O)N[C@H]1CCC[C@H]1c1ccccc1`: on Glutamate receptor 4 [2], the Potentiation turned out to be 2%. In the case of `CC(C)S(=O)(=O)N[C@@H]1CCC[C@@H]1c1ccccc1` (racemic), the Potentiation at Glutamate receptor 4 [2] is 48%. Take `CC(C)S(=O)(=O)N[C@H]1CCC[C@@H]1c1ccccc1`: on Glutamate receptor 4 [1], the EC50 stood at 551 nM.

For `CC(C)S(=O)(=O)N[C@@H]1CCC[C@H]1c1ccc(Br)cc1`, the Potentiation on Glutamate receptor 4 [2] amounted to 2%. Still for that read-out and setting: the result for `CC(C)S(=O)(=O)N[C@H]1CCC[C@@H]1c1ccccc1` (racemic) reads 70%. For `CC(C)S(=O)(=O)N[C@@H]1CCC[C@@H]1c1cc(F)cc(F)c1` (racemic), the EC50 on Glutamate receptor 4 [1] worked out at 281 nM.

As for `CC(C)S(=O)(=O)N[C@@H]1CCC[C@@H]1c1ccc([N+](=O)[O-])cc1` (racemic), on Glutamate receptor 4 [1], the EC50 was determined as 190 nM. As for `CC(C)S(=O)(=O)N[C@H]1CCC[C@H]1c1ccc(Br)cc1`, the Potentiation on Glutamate receptor 4 [2] is 27%.

Consider `CC(C)S(=O)(=O)N[C@@H]1CCC[C@@H]1c1ccc(Cl)cc1` (racemic), for which the EC50 at Glutamate receptor 4 [1] worked out at 247 nM. For the compound `CC(C)S(=O)(=O)N[C@H]1CCC[C@H]1c1ccc(I)cc1`, the Potentiation on Glutamate receptor 4 [2] was determined as 34%. On to `CC(C)S(=O)(=O)N[C@@H]1CCC[C@@H]1c1ccc(I)cc1` (racemic), for which, on Glutamate receptor 4 [1], the concentration for a half-maximal effect (EC50) is 45.8 nM. Consider `CC(C)S(=O)(=O)N[C@H]1CCC[C@H]1c1cc(F)cc(F)c1`, for which the Potentiation at Glutamate receptor 4 [2] worked out at 5%. As to `CC(C)S(=O)(=O)N[C@H]1CCC[C@@H]1c1ccc(I)cc1`, on Glutamate receptor 4 [1], the EC50 was 32.8 nM. Same read-out and setting: as for `CC(C)S(=O)(=O)N[C@@H]1CCC[C@@H]1c1ccc(Br)cc1` (racemic), the figure is 147 nM; as for `CC(C)S(=O)(=O)N[C@@H]1CCC[C@@H]1c1cc(F)cc(F)c1`, 118 nM. On to `CC(C)S(=O)(=O)N[C@@H]1CCC[C@@H]1c1ccc(F)c(F)c1` (racemic), for which the 50% effective concentration (EC50) on Glutamate receptor 4 [1] turned out to be 1100 nM. With `CC(C)S(=O)(=O)N[C@H]1CCC[C@H]1c1ccc(C#N)cc1`, the Potentiation on Glutamate receptor 4 [2] is 17%. Take `CC(C)S(=O)(=O)N[C@@H]1CCC[C@H]1c1ccccc1`: the Potentiation on Glutamate receptor 4 [2] is 6%. With `Cc1ccc([C@H]2CCC[C@H]2NS(=O)(=O)C(C)C)cc1` (racemic), on Glutamate receptor 4 [1], the half-maximal effective concentration (EC50) was found to be 434 nM. Take `CC(CNS(=O)(=O)C(C)C)c1ccccc1` (racemic): the Potentiation at Glutamate receptor 4 [2] was 0%. As to `CC(C)S(=O)(=O)N[C@@H]1CCC[C@@H]1c1cccc(F)c1` (racemic), on Glutamate receptor 4 [1], the half-maximal effective concentration (EC50) is 621 nM.

`CC(C)S(=O)(=O)N[C@@H]1CCC[C@@H]1c1ccc(Br)cc1`: the EC50 on Glutamate receptor 4 [1] is 68 nM. Same read-out and setting: as for `CC(C)S(=O)(=O)N[C@H]1CCC[C@@H]1c1ccc(I)cc1` (racemic), the figure is 93.1 nM.

What is called EC50 is the concentration giving half of the maximal effect.
